The target in one test is Mu-type opioid receptor (Rattus norvegicus, UniProt P33535). As to the kind of experiment: Displacement of [3H]DAMGO from mu opioid receptor in rat brain by liquid scintillation counting. It counts as tissue-based.
Test [1] deals with Kappa-type opioid receptor (Cavia porcellus, UniProt P41144). As to the kind of experiment: Displacement of [3H]U69593 from guinea pig kappa opioid receptor by liquid scintillation counting. The procedure, abridged: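 Receptor membrane suspension incubated with 3 nM [3H]U69,593 as the tritiated competitor. Unlabeled U50,488 served as the kappa standard: it generated a standard curve on every plate and defined nonspecific binding. IC50 values came from dose-response testing.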
Kappa-type opioid receptor, sequence (P41144 whole entry): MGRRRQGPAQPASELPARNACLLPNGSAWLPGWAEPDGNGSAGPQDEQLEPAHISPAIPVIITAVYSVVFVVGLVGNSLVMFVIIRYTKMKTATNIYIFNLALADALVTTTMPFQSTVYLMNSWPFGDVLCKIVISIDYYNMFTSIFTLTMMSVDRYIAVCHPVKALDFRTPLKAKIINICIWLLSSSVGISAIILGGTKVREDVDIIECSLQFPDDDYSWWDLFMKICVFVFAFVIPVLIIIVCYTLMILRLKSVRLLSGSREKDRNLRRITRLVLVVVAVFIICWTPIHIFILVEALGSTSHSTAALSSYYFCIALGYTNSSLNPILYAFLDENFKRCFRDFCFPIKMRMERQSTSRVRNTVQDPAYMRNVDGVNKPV

The target of test [2] is Delta-type opioid receptor (Rattus norvegicus, UniProt P33533). As to the kind of experiment: Displacement of [3H]DSLET from delta opioid receptor in rat brain by liquid scintillation counting. In kind it is tissue-based.
Delta-type opioid receptor, sequence (P33533 whole entry): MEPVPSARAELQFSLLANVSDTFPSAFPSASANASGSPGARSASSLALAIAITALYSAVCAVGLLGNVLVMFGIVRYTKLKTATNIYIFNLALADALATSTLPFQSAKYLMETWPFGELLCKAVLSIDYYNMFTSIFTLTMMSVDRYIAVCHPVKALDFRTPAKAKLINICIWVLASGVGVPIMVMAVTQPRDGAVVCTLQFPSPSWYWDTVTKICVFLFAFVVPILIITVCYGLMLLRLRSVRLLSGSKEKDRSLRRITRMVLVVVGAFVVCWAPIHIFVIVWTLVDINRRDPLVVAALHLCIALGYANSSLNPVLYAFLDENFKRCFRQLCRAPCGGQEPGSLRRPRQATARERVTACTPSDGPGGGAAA

The source of these data is ChEMBL document CHEMBL1154110, “Identification, structure-activity relationships and molecular modeling of potent triamine and piperazine opioid ligands” (Bioorg Med Chem, 2009).

Mu-type opioid receptor, sequence (P33535 whole entry): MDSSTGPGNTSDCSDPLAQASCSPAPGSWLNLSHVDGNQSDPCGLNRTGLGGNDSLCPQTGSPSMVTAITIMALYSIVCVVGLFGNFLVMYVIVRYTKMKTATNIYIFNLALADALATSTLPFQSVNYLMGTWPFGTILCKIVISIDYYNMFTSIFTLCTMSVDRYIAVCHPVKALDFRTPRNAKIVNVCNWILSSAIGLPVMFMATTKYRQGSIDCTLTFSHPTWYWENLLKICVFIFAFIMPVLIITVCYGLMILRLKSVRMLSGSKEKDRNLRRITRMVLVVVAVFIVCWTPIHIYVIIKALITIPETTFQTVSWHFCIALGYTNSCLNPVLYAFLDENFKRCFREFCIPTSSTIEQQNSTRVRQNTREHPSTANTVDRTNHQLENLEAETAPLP

Consider `CC(C)[C@H](CNCc1ccccc1)N1CCN(CCC2CC3CCC2C3)[C@@H](Cc2ccccc2)C1` (stereo partly specified), for which the IC50 was more than 1000 nM on Mu-type opioid receptor, more than 1000 nM in test [1] and more than 10000 nM in test [2].
In the case of `CCC[C@H](CNC)NC[C@H](Cc1ccc(O)cc1)NCCC1CC2CCC1C2` (stereo partly specified), the half-maximal inhibitory concentration (IC50) is 178 nM on Mu-type opioid receptor, 333 nM in test [1] and more than 10000 nM in test [2].
For `CNC[C@H](Cc1ccc(O)cc1)N1CCN(CCc2cccc(C)c2)[C@@H](C(C)C)C1`, in that order: 206 nM, more than 1000 nM and more than 10000 nM.
For `CCC[C@H](CNC)NC[C@H](Cc1ccc(O)cc1)NCC1CCC(C)CC1` (stereo partly specified), in that order: 225 nM, 1750 nM and more than 10000 nM.
For `CCC[C@H](CN[C@H](CNC)Cc1ccc(O)cc1)NCCC12CC3CC(CC(C3)C1)C2`, in that order: 530 nM, 37 nM and more than 10000 nM.
Take `CCC[C@H](CNC)NC[C@@H](CCC)NCCC12CC3CC(CC(C3)C1)C2`: the IC50 at Mu-type opioid receptor is more than 1000 nM; in test [1], more than 1000 nM; in test [2], more than 10000 nM.
`CNC[C@@H](Cc1ccc(O)cc1)N1CCN(CC2CCCCCC2)CC1`: the IC50 is 90 nM at Mu-type opioid receptor, 223 nM in test [1] and more than 10000 nM in test [2].
For `CNC[C@H](Cc1ccc(O)cc1)NC[C@H](Cc1ccc(O)cc1)NCC1CCC(C)CC1` (stereo partly specified), in that order: 313 nM, 102 nM and more than 10000 nM.
Take `CCC[C@H](CNC)NC[C@H](Cc1ccc(O)cc1)NCCC1CCCC1`: the IC50 at Mu-type opioid receptor was 240 nM; in test [1], 766 nM; in test [2], more than 10000 nM.
For `CCC[C@H](CN[C@H](CNC)Cc1ccc(O)cc1)NCCC1CCCC1`, in that order: 648 nM, 97 nM and more than 10000 nM.
Regarding `CNC[C@@H](Cc1ccc(O)cc1)N1CCN(CCc2cccc(C)c2)[C@@H](C(C)C)C1`, the IC50 was more than 1000 nM on Mu-type opioid receptor, more than 1000 nM in test [1] and more than 10000 nM in test [2].
With `CNC[C@H](Cc1ccc(O)cc1)N1CCN(CCC2CC3CCC2C3)CC1` (stereo partly specified), the IC50 on Mu-type opioid receptor amounted to 167 nM; in test [1], 373 nM; in test [2], 1960 nM.
For `CC[C@H](C)[C@@H](CNC)N1CCN(CCCC2CCCCC2)[C@H](C(C)C)C1`, in that order: more than 1000 nM, 58 nM and more than 10000 nM.
Regarding `CCC[C@H](CNC)NC[C@@H](CCC)NCCC1CC2CCC1C2` (stereo partly specified), the IC50 on Mu-type opioid receptor is more than 1000 nM; in test [1] it was more than 1000 nM; in test [2], more than 10000 nM.
For the compound `CCC[C@H](CNC)NC[C@@H](CCC)NCCC1CCCC1`, the half-inhibitory concentration (IC50) is more than 1000 nM at Mu-type opioid receptor, 102 nM in test [1] and more than 10000 nM in test [2].
Regarding `CCC[C@H](CN[C@H](CNC)Cc1ccc(O)cc1)NCC1CCC(C)CC1` (stereo partly specified), the figures for the half-inhibitory concentration (IC50) (on Mu-type opioid receptor; in test [1]; in test [2]) were more than 1000 nM, 14 nM and more than 10000 nM, respectively.
For `CNC[C@@H](Cc1ccc(O)cc1)N1CCN(CCCC2CCCCC2)[C@H](C(C)C)C1`, in that order: 920 nM, 654 nM and more than 10000 nM.
For `CCCC[C@H](CNCc1ccccc1)N1CCN(CC(C)C)[C@H](Cc2ccc(O)cc2)C1`, in that order: more than 1000 nM, 102 nM and more than 10000 nM.
With `CCC[C@H](CNC)NC[C@@H](CCC)NCC1CCC(C)CC1` (stereo partly specified), the half-maximal inhibitory concentration (IC50) at Mu-type opioid receptor is more than 1000 nM; in test [1], more than 1000 nM; in test [2] it was more than 10000 nM.
`CNC[C@@H](Cc1ccc(O)cc1)N1CCN(CCC2CC3CCC2C3)[C@H](C(C)C)C1` (stereo partly specified): the IC50 was 336 nM on Mu-type opioid receptor, 230 nM in test [1] and more than 10000 nM in test [2].
For `CNC[C@@H](Cc1ccc(O)cc1)N1CCN(CC2CCCCCC2)[C@@H](C(C)C)C1`, in that order: more than 1000 nM, more than 1000 nM and more than 10000 nM.
Consider `CC(C)[C@@H]1CN([C@@H](CNCc2ccccc2)C(C)C)CCN1CCC1CCCC1`, for which the concentration for half-maximal inhibition (IC50) at Mu-type opioid receptor is more than 1000 nM; in test [1], more than 1000 nM; in test [2] it was more than 10000 nM.
With `CNC[C@H](Cc1ccc(O)cc1)N1CCN(CCC2CC3CCC2C3)[C@@H](C(C)C)C1` (stereo partly specified), the IC50 is 223 nM at Mu-type opioid receptor, 374 nM in test [1] and more than 10000 nM in test [2].
For `CNC[C@@H](Cc1ccc(O)cc1)N1CCN(CCC2CC3CCC2C3)[C@@H](C(C)C)C1` (stereo partly specified), in that order: more than 1000 nM, more than 1000 nM and more than 10000 nM.
For `CNC[C@@H](Cc1ccc(O)cc1)N1CCN(CCCC(C)C)[C@@H](C(C)C)C1`, in that order: more than 1000 nM, more than 1000 nM and more than 10000 nM.
For `CCC(C)[C@@H](CNC)N1CCN(CCC23CC4CC(CC(C4)C2)C3)[C@H](C(C)C)C1` (stereo partly specified), in that order: more than 1000 nM, 119 nM and more than 10000 nM.
In the case of `CNC[C@H](Cc1ccc(O)cc1)NC[C@H](Cc1ccc(O)cc1)NCCC1CCCC1`, the values for the concentration for half-maximal inhibition (IC50) (on Mu-type opioid receptor; in test [1]; in test [2]) were 170 nM, 186 nM and 2880 nM, respectively.
For the compound `CNC[C@H](Cc1ccc(O)cc1)N1CCN(CC2CCCCCC2)CC1`, the figures for the IC50 (on Mu-type opioid receptor; in test [1]; in test [2]) were 152 nM, 93 nM and more than 10000 nM, respectively.
For `CC(C)[C@@H]1CN([C@@H](CNCc2ccccc2)C(C)C)CCN1CCC1CC2CCC1C2` (stereo partly specified), in that order: more than 1000 nM, more than 1000 nM and more than 10000 nM.
For `CNC[C@H](Cc1ccc(O)cc1)NC[C@H](Cc1ccc(O)cc1)NCC1CCCCCC1`, in that order: 54 nM, 22 nM and more than 10000 nM.
`CCC[C@H](CNC)NC[C@H](Cc1ccc(O)cc1)NCC1CCCCCC1`: the IC50 at Mu-type opioid receptor is 107 nM; in test [1], 439 nM; in test [2] it was more than 10000 nM.
For `CC(C)[C@@H]1CN([C@@H](CNCc2ccccc2)C(C)C)CCN1CCc1ccccc1`, in that order: more than 1000 nM, more than 1000 nM and more than 10000 nM.
For the compound `CNC[C@@H](Cc1ccc(O)cc1)N1CCN(CCC2CC3CCC2C3)CC1` (stereo partly specified), the IC50 on Mu-type opioid receptor was 92 nM; in test [1] it was 476 nM; in test [2], more than 10000 nM.
For `CC(C)CCN1CCN([C@@H](CNCc2ccccc2)C(C)C)C[C@H]1C(C)C`, in that order: more than 1000 nM, more than 1000 nM and more than 10000 nM.
For `CNC[C@@H](Cc1ccc(O)cc1)N1CCN(CCCC(C)C)CC1`, in that order: 471 nM, more than 1000 nM and more than 10000 nM.
Consider `CC(C)(C)CCN1CCN([C@@H](CNCc2ccccc2)Cc2ccc(O)cc2)C[C@@H]1Cc1ccc(O)cc1`, for which the IC50 on Mu-type opioid receptor is more than 1000 nM; in test [1] it was 387 nM; in test [2], 4550 nM.
For `CNC[C@H](Cc1ccc(O)cc1)NC[C@H](Cc1ccc(O)cc1)NCCC1CC2CCC1C2` (stereo partly specified), in that order: 270 nM, 452 nM and more than 10000 nM.
For `CCC[C@H](CN[C@H](CNC)Cc1ccc(O)cc1)NCCC1CC2CCC1C2` (stereo partly specified), in that order: 174 nM, 17 nM and 2100 nM.
In the case of `CCCC[C@H](CNCc1ccccc1)N1CCN(CC2CCCCCC2)[C@H](Cc2ccc(O)cc2)C1`, the figures for the concentration for half-maximal inhibition (IC50) (at Mu-type opioid receptor; in test [1]; in test [2]) were more than 1000 nM, 161 nM and more than 10000 nM, respectively.
For `CC[C@H](C)[C@@H](CNC)N1CCN(CCC2CC3CCC2C3)[C@H](C(C)C)C1` (stereo partly specified), in that order: more than 1000 nM, more than 1000 nM and more than 10000 nM.
For `CC(C)[C@H](CNCc1ccccc1)N1CCN(CCC2CCCC2)[C@@H](Cc2ccccc2)C1`, in that order: more than 1000 nM, more than 1000 nM and more than 10000 nM.
For `CCC[C@H](CNC)NC[C@@H](CCC)NCC1CCCCCC1`, in that order: more than 1000 nM, more than 1000 nM and more than 10000 nM.
